CCR6 antagonist: antagonists of human CCR6 receptor. P51684. CHO-K1 CCR6 PathHunter beta-arrestin, luminescence, CCL20-stimulated. inhibition, % at 20 µM. hit rate 0.49% among 340,000;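 active = compounds whose inhibition of the agonist-driven luminescence signal at 20 µM reaches about 50%, limit read from the data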;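 note: cells stimulated with CCL20 at 14 nM final; plate controls were DMSO with CCL20 for no effect and DMSO without agonist for full effect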
APJ antag: antagonists of human APJ apelin receptor. P35414. CHO-K1 APJ beta-arrestin complementation, luminescence. inhibition, % at 20 µM. hit rate 0.32% among 330,000;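 active = inhibition above about 40% at 20 µM, limit read from the data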;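 note: cells challenged with 10 nM apelin-13 agonist together with compound; plate controls were apelin-13 plus DMSO wells for no effect and DMSO wells lacking apelin-13 for full effect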
EBI2 antag: antagonists of human EBI2 receptor | P32249 | EBI2 beta-arrestin recruitment, luminescence, 7a,25-OHC stimulated | inhibition, % at 5 µM | hit rate 0.81% among 360,000 | AID 651636; in the data active = inhibition above about 38%;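 note: enzyme fragment complementation signal reports receptor beta-arrestin coupling in cells; 0% = agonist plus DMSO wells and 100% = wells without agonist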
m5-HT2A agonist: activates the mouse 5-HT2A serotonin receptor; P35363; hit rate 0.66% among 360,000; activation, % at 7.6 µM; CHO-K1 mHTR2A beta-arrestin complementation, luminescence; percent of 30 µM serotonin response; AID 624169;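 active = activation above a run cutoff, the mean activation of all tested compounds plus 3 SD, cut at about 14% in these data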;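 note: 0% = plate median of compound wells and 100% = 30 µM serotonin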
Target sequence (P35363 whole entry, looked up): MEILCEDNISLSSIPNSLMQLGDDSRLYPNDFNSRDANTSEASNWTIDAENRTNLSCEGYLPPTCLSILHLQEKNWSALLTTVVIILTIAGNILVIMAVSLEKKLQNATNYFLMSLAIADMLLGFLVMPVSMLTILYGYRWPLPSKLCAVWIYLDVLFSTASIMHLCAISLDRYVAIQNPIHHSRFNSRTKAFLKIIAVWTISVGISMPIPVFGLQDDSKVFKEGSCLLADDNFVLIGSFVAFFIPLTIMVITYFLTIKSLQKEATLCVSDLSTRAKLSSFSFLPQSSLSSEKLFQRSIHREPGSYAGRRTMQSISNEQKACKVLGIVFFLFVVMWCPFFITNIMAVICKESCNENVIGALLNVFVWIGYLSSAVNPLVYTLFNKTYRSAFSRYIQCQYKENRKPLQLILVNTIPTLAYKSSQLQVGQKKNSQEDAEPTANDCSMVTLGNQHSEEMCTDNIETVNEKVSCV
APJ agonist: activates the human apelin receptor APJ. activation, % at 20 µM. AID 2520. P35414. CHO-K1 APJ PathHunter beta-arrestin, luminescence; 0% DMSO wells, 100% apelin. hit rate 0.11% among 330,000;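 active = activation more than six SD over the plate average, tested at 20 µM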;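 note: 0% = DMSO alone and 100% = apelin-13 at 10 nM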
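Test system: CHO-K1 APJ beta-arrestin complementation cell line | Compound: Single test compound dose, 20 µM final, 1% DMSO | Incubation: Compound 90 min 25 °C, reagent 1 h | Measured by: beta-gal luminescence | Read-out basis: APJ–arrestin association signal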
CXCR6 inh: CXCR6 (human) receptor inhibition; hit rate 0.36% among 360,000; AID 602244; inhibition, % at 20 µM; CHO-K1 PathHunter CXCR6 beta-arrestin, luminescence; in the data active = inhibition above about 34%, passing the limit was not always enough;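 note: antagonist mode with CXCL16 agonist at 10 nM final; 0% = 10 nM CXCL16 with DMSO and 100% = unstimulated wells without agonist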
APJ antag confirm: confirmation of human APJ apelin receptor antagonists; shares compounds with APJ antag; APJ beta-arrestin recruitment, luminescence, antagonist mode; inhibition, % at 20 µM; hit rate 66% among 950; AID 2766; in the data active = inhibition above about 50%
The depositor's hits bear a star; . = not tested or not shown. Most compounds without a hit are left out; they make up all but 2.1% or so of the library.

SMILES	CCR6 antagonist	APJ antag	EBI2 antag	m5-HT2A agonist	APJ agonist	CXCR6 inh	APJ antag confirm
COc1ccc(NC(=O)C[C@H]2C(=O)N(c3ccc(Br)cc3)C[C@@H]2c2ccc(OC)cc2)cc1	.	.	27.1	-1.7	.	8.8	.
CCOC(=O)c1cnc2c(cnn2C)c1NCCC(O)C(F)(F)F (stereo not given)	9.5	48.0*	-5.8	-1.7	-0.1	4.1	33.2
COc1ccccc1NC(=O)CCC(=O)OCC(=O)c1ccc(C)c([N+](=O)[O-])c1	35.2	50.2*	11.2	5.6	-22.5	32.9	62.0*
CC(C)(C)c1ccc(C(=O)N2CCN(C(=O)c3cccs3)CC2)cc1	-2.5	-0.7	-8.9	-2.8	-4.4	-0.1	.
NC(=O)c1ccccc1NCC(=O)c1ccc(F)cc1	99.2*	82.1*	3.4	-4.5	-15.4	27.3	139.6*
CCOC(=O)N1CCC(NC(=O)CCCN2C(=O)CSc3ncccc32)CC1	-1.8	11.4	4.6	-0.7	-4.6	1.1	.
Cc1ccc(-c2csc3nc(C)n(-n4c(C)ccc4C)c(=O)c23)o1	17.5	47.8*	19.2	-0.5	-1.0	26.4	9.7
Cc1ccc(SSc2cc(C)ccc2N)c(N)c1	14.9	44.6*	26.8	-2.6	-12.1	3.2	127.1*
COc1ccc(-c2cc(-c3ccccc3)nc(NN)n2)cc1OC	86.5*	57.2*	13.2	3.1	-12.9	43.0*	129.2*
COc1cc(/C=C2\SC(c3ccc(C)cc3)=NC2=O)cc(OC)c1O	64.7*	56.2*	11.1	-2.0	-11.2	37.6	77.4*
CC(C)Oc1cccc(C(=O)NC(=S)Nc2cccnc2)c1	38.2	42.2*	-1.1	-6.4	-5.1	21.4	50.3*
COc1cc(C(=O)NC(=S)Nc2ccc([N+](=O)[O-])cc2C)cc(OC)c1OC	43.6	43.0*	-4.3	-2.7	-5.4	20.3	65.1*
CC1(C(=O)Nc2ccc3c(c2)OCCO3)CCN1Cc1ccccc1OC(F)F (stereo not given)	.	.	0.8	-3.7	.	-3.8	.
CCOC(=O)c1c(-c2cccs2)csc1NC(=O)c1ccco1	-17.4	20.4	0.1	4.8	0.6	-5.0	.
COc1cc2c(cc1OC)C1(CCCC1)CNC2c1cccc([N+](=O)[O-])c1 (stereo not given)	78.4*	47.3*	40.1	-11.9	-8.9	63.3*	78.2*
Cc1cccc(NC(=S)N/N=C2/CCCCc3ccccc32)c1	31.7	47.7*	27.4	-25.5	-6.9	5.0	93.1*
CC1=NN(c2ccc(C(=O)OC(C)C)cc2)C(=O)/C1=C\C=C\c1ccco1	-8.3	57.3*	2.9	1.3	-1.5	12.6	51.0*
N=c1sccn1CC(=O)Nc1ccc(S(N)(=O)=O)cc1	5.2	8.4	-4.4	-2.1	-1.2	2.2	.
O=C(Nc1cc(S(=O)(=O)Nc2ccc(Cl)cc2)ccc1O)c1ccc(S(=O)(=O)N2CCCCCC2)cc1	9.0	-13.8	10.5	4.0	-1.6	2.6	.
Cc1cc(NC(=O)CSc2ccc3nnc(-c4ccccn4)n3n2)no1	-3.0	-26.6	-3.9	0.9	-3.4	-7.5	.
CCn1nc(C)cc1-c1nnc(Sc2ncc([N+](=O)[O-])s2)n1C	96.6*	57.1*	25.1	-13.3	2.9	84.3*	65.1*
CN(C)C(=O)N1CCN(C(=O)c2ccco2)CC1	7.1	11.9	-6.1	-3.1	-3.8	-1.4	.
COc1ccc(CCNC(=O)Cc2ccccc2)cc1OC	17.2	111.0*	1.2	4.7	-2.4	2.9	27.2
COc1ccc(NC(=S)NNc2ccc(S(=O)(=O)Nc3ccccc3C(=O)O)cc2[N+](=O)[O-])cc1	68.5*	55.6*	20.6	-1.7	-10.9	43.2*	100.1*
Nc1nc2c(c(=O)[nH]1)C(c1ccccc1)C1=C(N2)c2ccccc2C1=O (stereo not given)	32.8	45.4*	8.6	-6.0	-6.7	19.2	39.1
SMILES	CCR6 antagonist	APJ antag	EBI2 antag	m5-HT2A agonist	APJ agonist	CXCR6 inh	APJ antag confirm
Cc1ccc(CN(C)C[C@H]2OCc3cnnn3CCCC(=O)N([C@@H](C)CO)C[C@@H]2C)cc1	.	.	-9.6	2.9	.	-1.1	.
CCCc1cc(=O)[nH]c(N2CCN(Cc3ccc4c(c3)OCO4)CC2)n1	0.8	.	3.5	10.4	.	-0.8	.
O=C(N/N=C/c1cc(Cl)cc([N+](=O)[O-])c1O)NC12CC3CC(CC(C3)C1)C2	44.1	41.7*	14.0	-1.4	-3.8	33.5	70.1*
CCOc1ccc(NC(=O)CC2C(=O)N(CC)C(=S)N2CCN2CCOCC2)cc1 (stereo not given)	-11.2	46.3*	-1.4	0.7	-3.2	-9.2	-6.2
COc1ccc(-c2cc(-c3nnc(COC(=O)C4CC4)o3)c3ccccc3n2)cc1OC	6.4	-33.9	-3.1	-1.3	-2.0	-3.5	.
O=C1NN(c2ccccc2)C(=O)/C1=C\c1ccc(-c2cc([N+](=O)[O-])ccc2O)o1	62.3*	45.6*	17.3	-2.9	-10.6	42.8*	93.3*
C[C@H](NC(=O)c1ccccc1)C(=O)N1CCN(Cc2ccc3c(c2)OCO3)CC1	11.3	16.6	-4.7	-4.6	-1.5	-4.0	.
Cc1ccccc1NC(=O)CCC(=O)OCC(=O)c1cccc([N+](=O)[O-])c1	54.1*	56.2*	7.4	0.6	-8.8	32.7	98.1*
Nc1ccc(-c2c3ccc(=O)cc-3oc3cc(O)ccc23)cc1C(=O)O	41.7	40.5*	4.1	-0.2	-5.3	31.6	41.9
Cn1nnc(NC(=S)NC(=O)c2cccc3ccccc23)n1	35.3	50.7*	-1.1	-7.4	-10.4	36.2	86.2*
Cc1ccc2c(c1)nnn2C1CCN(CC(=O)NCCc2nc3ccccc3[nH]2)CC1	56.6*	41.1*	11.7	-4.8	-8.7	29.3	60.2*
Cc1nn(Cc2ccccc2)c(C)c1NC(=O)c1cc(-c2ccc3c(c2)OCO3)on1	1.5	-5.6	-3.7	2.6	-3.9	8.4	.
O=C(c1ccc(Br)s1)N1CCCC1	-11.4	10.3	-5.8	7.7	-4.1	5.4	.
Oc1ccc(N=Nc2ccc3c(c2)OCCO3)c2ncccc12	54.0*	52.8*	7.8	-9.3	-5.1	34.8	89.4*
CN(C)S(=O)(=O)c1ccc(C(=O)NCC(=O)N/N=C/c2cccs2)cc1	5.2	-5.2	10.2	2.6	-2.9	0.7	.
CCCCNCCCCOc1ccccc1	4.5	11.5	-11.3	-1.6	-5.1	-2.3	.
COc1cccc2sc(Nc3nnc(-c4cccs4)o3)nc12	29.5	41.6*	16.2	-5.6	-6.0	13.0	3.4
CCCCn1c(NC(=O)c2ccccc2Cl)c(C#N)c2nc3ccccc3nc21	27.9	43.5*	1.3	7.6	-13.4	6.5	36.1
O=C(NCC1CCCO1)/C(=C\c1ccccc1)NC(=O)c1ccccc1 (stereo not given)	2.8	-22.9	-6.9	4.8	1.4	3.2	.
O=C1CCc2cc(S(=O)(=O)Nc3cccc(Cl)c3)ccc2N1	.	.	-7.8	-2.1	.	-2.8	.
CC1CC(C)CN(CCCNC(=O)c2c(O)nc3ccccn3c2=O)C1 (stereo not given)	10.6	11.2	-7.8	-5.8	-6.2	8.0	.
